# Several values for one entry are separate records, joined by “and”; a condition that tells them apart may be missing. Equal values may be shown once. Square brackets hold non-standard residues; d marks the D form. Peptide text beside a SMILES is read from it. * marks the point of attachment. Hydrocinnamoyl = O=C(CCc1ccccc1)*; Undecanoyl = CCCCCCCCCCC(=O)*; pGlu = O=C1CC[C@@H](C(=O)O)N1; Ac6c = NC1(C(=O)O)CCCCC1; Morpholide = C1CN(*)CCO1; Cbz = O=C(OCc1ccccc1)*; NHBn = c1ccc(CN*)cc1; NHPh = c1ccc(N*)cc1
# Species on record: Rattus norvegicus
# Test: Inhibition of rat recombinant Rab geranylgeranyltransferase at 100 uM in presence of canine Rab7 and rat REP1 NBD-FPP based continuous fluorimetric assay
# Summary of the method: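 Continuous fluorometric assay in 96/384-well format: 3 μM Rab7, 3 μM REP1, 9 μM NBD-FPP and 400 nM RabGGTase, with or without inhibitor. […] IC50 was calculated from three independent measurements.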
row,inhibition,Compound
1,89%,O=C(CCc1ccccc1)N[C@@H](CO)C(=O)N[C@@H](Cc1ccccc1)C(=O)N[C@@H](CO)C(=O)Nc1ccccc1 (Hydrocinnamoyl-Ser-Phe-Ser-NHPh)
2,101%,NCCOC(=O)[C@H](Cc1ccc(O)cc1)NC(=O)CNC(=O)[C@H](Cc1c[nH]cn1)NC(=O)OCc1ccccc1
3,54%,CCCCCCCCCCCC(=O)N[C@@H](Cc1ccc(O)cc1)C(=O)N[C@@H](Cc1c[nH]cn1)C(=O)N[C@@H](Cc1c[nH]cn1)C(=O)N(C)CCc1ccccn1
4,82%,CCCCCCCCCCCCCCCC(=O)N[C@@H](Cc1ccc(O)cc1)C(=O)N[C@@H](Cc1ccc(O)cc1)C(=O)N[C@@H](Cc1ccc(O)cc1)C(=O)Nc1ccc(F)cc1F
5,38%,CCCCCCCCCCCCCC(=O)OC[C@H](NC(=O)CNC(=O)[C@H](Cc1ccccc1)NC(=O)c1coc(-c2ccccc2)n1)C(=O)O
6,98%,CC(C)C[C@H](NC(=O)[C@H](CO)NC(=O)[C@H](Cc1ccccc1)NC(=O)/C=C/c1ccc(F)cc1)C(N)=O
7,32%,CCCCCCCCCCC(=O)N[C@@H](Cc1ccc(O)cc1)C(=O)N[C@@H](Cc1cnc[nH]1)C(=O)N[C@@H](Cc1ccc(O)cc1)C(=O)NCCCn1ccnc1
8,101%,CCCCCCCCCCCOc1ccc(C(=O)N[C@@H](Cc2ccc(O)cc2)C(=O)N[C@@H](Cc2ccc(O)cc2)C(=O)N[C@@H](Cc2ccc(O)cc2)C(=O)Nc2ccc(F)cc2F)cc1
9,84%,O=C(CNC(=O)c1coc(-c2ccccc2)n1)N[C@@H](Cc1c[nH]cn1)C(=O)N[C@@H](Cc1ccccc1)C(=O)O
10,88%,O=C(CCc1ccc(F)cc1)N[C@@H](Cc1ccc(O)cc1)C(=O)NCC(=O)N[C@@H](Cc1ccc(O)cc1)C(=O)NC1CCCCC1
11,5%,C=CCCCCCCCCCOC(=O)[C@H](CO)NC(=O)CNC(=O)[C@H](Cc1ccccc1)NC(=O)c1coc(-c2ccccc2)n1
12,113%,C[C@@H](O)[C@H](NC(=O)C(Br)C(Br)c1ccccc1)C(=O)N[C@@H](Cc1ccccc1)C(=O)N[C@@H](CCC(N)=O)C(=O)Nc1cccc(Br)n1 (stereo partly drawn)
13,106%,CCCCCCCCCCCOc1ccc(C(=O)N[C@@H](Cc2ccc(O)cc2)C(=O)N[C@@H](Cc2ccc(O)cc2)C(=O)N[C@@H](Cc2ccc(O)cc2)C(=O)O)cc1
14,32%,CCCCCCCCCCC(=O)N[C@@H](Cc1ccc(O)cc1)C(=O)N[C@@H](Cc1c[nH]cn1)C(=O)N[C@@H](Cc1c[nH]cn1)C(=O)OC (Undecanoyl-Tyr-His-His-OMe)
15,89%,CC[C@H](C)[C@H](NC(=O)c1ccc(-c2ccccc2)cc1)C(=O)N[C@@H](C(=O)N[C@@H](CCC(N)=O)C(N)=O)C(C)C
16,136%,C=CCOC(=O)[C@H](Cc1cn(C(c2ccccc2)(c2ccccc2)c2ccccc2)cn1)NC(=O)[C@H](Cc1ccccc1)NC(=O)CNC(=O)c1csc(-c2cccs2)n1
17,74%,O=C(CNC(=O)[C@H](Cc1cn(C(c2ccccc2)(c2ccccc2)c2ccccc2)cn1)NC(=O)c1coc(-c2ccccc2)n1)N[C@@H](Cc1c[nH]c2ccccc12)C(=O)O
18,76%,CCCCCCCCCCC(=O)N[C@@H](Cc1c[nH]cn1)C(=O)N[C@@H](Cc1ccccc1)C(=O)N[C@@H](Cc1ccc(O)cc1)C(=O)N(C)OC
19,88%,CC(C)C[C@H](NC(=O)c1coc(-c2ccccc2)n1)C(=O)NCC(=O)N[C@@H](Cc1c[nH]cn1)C(=O)Nc1ccc(F)cc1F
20,47%,CCCCCCCCCCC(=O)N[C@@H](Cc1ccc(O)cc1)C(=O)N[C@@H](Cc1c[nH]cn1)C(=O)N[C@@H](Cc1c[nH]cn1)C(=O)NOC(C)(C)C

row,inhibition,Compound
1,102% and 98%,CC(C)C[C@H](NC(=O)[C@@H]1CCC(=O)N1)C(=O)N[C@@H](CCCCN)C(=O)NC1(C(=O)O)CCCCC1 ([pGlu]LK[Ac6c]-OH)
2,89%,CCCCCCCCCCCCCC(=O)N[C@@H](Cc1ccc(O)cc1)C(=O)N[C@@H](Cc1ccc(O)cc1)C(=O)N[C@@H](Cc1ccc(O)cc1)C(=O)N(C)OC
3,77%,CC(=O)Nc1cc(C(=O)N2CCC[C@@H]2C(=O)N[C@@H](C(=O)N[C@@H](CCC(N)=O)C(=O)NN)C(C)C)ccc1[N+](=O)[O-]
4,83%,CC[C@H](C)[C@H](NC(=O)/C=C/c1ccc(F)cc1)C(=O)N[C@@H](C)C(=O)N[C@@H](CCC(N)=O)C(=O)O
5,74%,C=CCOC(=O)[C@H](Cc1ccccc1)N(C)C(=O)[C@H](Cc1ccc(OC)cc1)N(C)C(=O)[C@@H](Cc1ccc(O)cc1)NC(=O)CCc1ccccc1
6,81%,CCCCCCCCCCCOc1ccc(C(=O)N[C@@H](Cc2c[nH]cn2)C(=O)N[C@@H](Cc2ccc(O)cc2)C(=O)N[C@@H](Cc2ccccc2)C(N)=O)cc1
7,86%,CCCCCCCCCCCOc1ccc(C(=O)N[C@@H](Cc2ccc(O)cc2)C(=O)N[C@@H](Cc2ccc(O)cc2)C(=O)N[C@@H](Cc2ccc(O)cc2)C(=O)N(C)CCc2ccccn2)cc1
8,56%,CCCCCCCCCCOc1ccc(C(=O)N[C@@H](Cc2c[nH]c3ccccc23)C(=O)N[C@@H](Cc2c[nH]cn2)C(=O)N[C@@H](Cc2c[nH]cn2)C(=O)OC)cc1
9,94%,CC(C)(C)Oc1ccc(C[C@H](NC(=O)c2coc(-c3ccccc3)n2)C(=O)NCC(=O)N[C@@H](Cc2cn(C(c3ccccc3)(c3ccccc3)c3ccccc3)cn2)C(=O)O)cc1
10,87%,CC(C)C[C@H](NC(=O)[C@H](COC(C)(C)C)NC(=O)[C@H](Cc1ccccc1)NC(=O)c1ccc(-c2ccccc2)cc1)C(=O)OCCCl
11,83%,O=C(CCc1ccccc1)N[C@@H](CO)C(=O)NCC(=O)N[C@@H](CO)C(=O)N1CCOCC1 (Hydrocinnamoyl-Ser-Gly-Ser-Morpholide)
12,102%,CON(C)C(=O)[C@H](CCC(N)=O)NC(=O)[C@H](Cc1ccccc1)NC(=O)[C@@H](NC(=O)C(Br)C(Br)c1ccccc1)[C@@H](C)O (stereo partly drawn)
13,79%,COC(=O)[C@H](Cc1ccc(O)cc1)NC(=O)CNC(=O)[C@H](C)NC(=O)/C=C/c1ccc(F)cc1
14,94%,CC(C)C[C@H](NC(=O)[C@H](CO)NC(=O)[C@H](Cc1ccccc1)NC(=O)/C=C/c1ccc(F)cc1)C(=O)Nc1nccs1
15,99%,O=C(/C=C/c1ccc(F)cc1)N[C@@H](CO)C(=O)N[C@@H](Cc1ccccc1)C(=O)N[C@@H](CO)C(=O)O
16,88%,CCCCCCCCCCCC(=O)N[C@@H](Cc1c[nH]cn1)C(=O)N[C@@H](Cc1c[nH]cn1)C(=O)N[C@@H](CO)C(=O)Nc1ccccc1N
17,70%,O=C(N[C@@H](CO)C(=O)N[C@@H](Cc1ccccc1)C(=O)N[C@@H](CO)C(=O)Nc1ccc(N2CCOCC2)cc1)C(Br)C(Br)c1ccc(F)cc1 (stereo partly drawn)
18,90%,CCCCCCCCCCC(=O)N[C@@H](Cc1ccc(O)cc1)C(=O)N[C@@H](Cc1cnc[nH]1)C(=O)N[C@@H](Cc1ccc(O)cc1)C(=O)O (Undecanoyl-Tyr-His-Tyr-OH)
19,95%,C[C@@H](NC(=O)CCc1ccccc1)C(=O)N[C@@H](Cc1ccccc1)C(=O)N[C@@H](CCC(N)=O)C(N)=O
20,89%,C=CCCCOC(=O)[C@H](CCC(N)=O)NC(=O)[C@H](C)NC(=O)[C@@H](NC(=O)c1ccc(-c2ccccc2)cc1)[C@@H](C)O

row,inhibition,Compound
1,81%,O=C(N[C@@H](CO)C(=O)N[C@@H](Cc1ccccc1)C(=O)N[C@@H](CO)C(=O)Nc1ccccc1)C(Br)C(Br)c1ccc(F)cc1 (stereo partly drawn)
2,32%,CCCCCCCCCCCOc1ccc(C(=O)N[C@@H](Cc2c[nH]cn2)C(=O)N[C@@H](Cc2c[nH]cn2)C(=O)N[C@@H](Cc2c[nH]cn2)C(N)=O)cc1
3,95%,CC(C)C[C@H](NC(=O)[C@@H]1CCC(=O)N1)C(=O)N[C@@H](CCCCN)C(=O)NC1(C(N)=O)CCCCC1 ([pGlu]LK[Ac6c]-NH2)
4,75%,CC(C)C[C@H](NC(=O)/C=C/c1ccccc1)C(=O)N[C@@H](Cc1ccccc1)C(=O)N[C@@H](Cc1ccccc1)C(=O)O
5,9%,O=C(N[C@@H](Cc1ccccc1)C(=O)N[C@@H](Cc1ccccc1)C(=O)N[C@@H](Cc1ccc(O)cc1)C(=O)O)OCc1ccccc1 (Cbz-Phe-Phe-Tyr-OH)
6,116%,O=C(CNC(=O)[C@H](Cc1ccccc1)NC(=O)c1coc(-c2ccccc2)n1)N[C@@H](CO)C(=O)Nc1cncs1
7,54%,CCCCCCCCCCCCCC(=O)OC[C@H](NC(=O)[C@@H](NC(=O)[C@H](CCCCNC(=O)c1coc(-c2ccccc2)n1)NC(=O)c1coc(-c2ccccc2)n1)[C@H](C)O)C(=O)O
8,71%,CON(C)C(=O)[C@H](CC(C)C)NC(=O)[C@H](CO)NC(=O)[C@H](Cc1ccccc1)NC(=O)/C=C/c1ccc(F)cc1
9,96%,NCCCC[C@H](NC(=O)CCc1ccccc1)C(=O)N[C@@H](Cc1c[nH]cn1)C(=O)N[C@@H](CO)C(=O)Nc1ccc(F)cc1F
10,104%,NC(=O)CC[C@H](NC(=O)[C@H](Cc1ccccc1)NC(=O)[C@H](CO)NC(=O)CCc1ccccc1)C(=O)Nc1ccc(F)cc1F
11,114%,CCCCCCCCCCCCCCCC(=O)N[C@@H](Cc1ccc(O)cc1)C(=O)N[C@@H](Cc1ccc(O)cc1)C(=O)N[C@@H](Cc1ccc(O)cc1)C(=O)OCCCl
12,104%,CC(C)CCNC(=O)[C@H](Cc1ccccc1)NC(=O)[C@H](CC(C)C)NC(=O)[C@@H]1CCCN1C(=O)/C=C/c1ccccc1
13,69%,CC#CCOC(=O)[C@H](Cc1ccccc1)NC(=O)CNC(=O)[C@@H]1CCCN1C(=O)/C=C/c1ccccc1
14,87%,CCCCCCCCCCCOc1ccc(C(=O)N[C@@H](Cc2c[nH]cn2)C(=O)N[C@@H](Cc2ccc(O)cc2)C(=O)N[C@@H](Cc2ccccc2)C(=O)N2CCOCC2)cc1
15,47%,CCCCCCCCCCC(=O)N[C@@H](Cc1c[nH]cn1)C(=O)N[C@@H](Cc1c[nH]cn1)C(=O)N[C@@H](CO)C(=O)N(C)CCc1ccccn1
16,98%,COC(=O)[C@H](CCC(N)=O)NC(=O)[C@H](NC(=O)[C@H]1CCCN1C(=O)c1ccc([N+](=O)[O-])c(NC(C)=O)c1)C(C)C
17,89%,CC[C@H](C)[C@H](NC(=O)c1ccc(-c2ccccc2)cc1)C(=O)N[C@@H](C(=O)N[C@@H](CCC(N)=O)C(=O)OCCCl)C(C)C
18,95%,O=C(CCc1ccccc1)N[C@@H](CO)C(=O)N[C@@H](Cc1ccccc1)C(=O)N[C@@H](CO)C(=O)NCc1ccccc1 (Hydrocinnamoyl-Ser-Phe-Ser-NHBn)

# From ChEMBL document CHEMBL1153722, “Design, synthesis, and characterization of peptide-based rab geranylgeranyl transferase inhibitors” (J Med Chem, 2009)
